Results taken from ChEMBL document CHEMBL2375217, “Structure activity relationship of phenolic diterpenes from Salvia officinalis as activators of the nuclear factor E2-related factor 2 pathway” (Bioorg Med Chem, 2013).
The source made the active and inactive calls. The rule behind the calls is not given here.

How the values were obtained:
[1] = target: T1, Nuclear factor erythroid 2-related factor 2 (Mus musculus) (UniProt Q60795); assay: Activation of Nrf2/ARE in E15 stage mouse primary cortical neurons at 6.25 to 50 uM after 48 hrs by human placental alkaline phosphatase reporter gene assay; assay type: cell-based; settings: Cerebral cortex neuron
T1 sequence (whole entry): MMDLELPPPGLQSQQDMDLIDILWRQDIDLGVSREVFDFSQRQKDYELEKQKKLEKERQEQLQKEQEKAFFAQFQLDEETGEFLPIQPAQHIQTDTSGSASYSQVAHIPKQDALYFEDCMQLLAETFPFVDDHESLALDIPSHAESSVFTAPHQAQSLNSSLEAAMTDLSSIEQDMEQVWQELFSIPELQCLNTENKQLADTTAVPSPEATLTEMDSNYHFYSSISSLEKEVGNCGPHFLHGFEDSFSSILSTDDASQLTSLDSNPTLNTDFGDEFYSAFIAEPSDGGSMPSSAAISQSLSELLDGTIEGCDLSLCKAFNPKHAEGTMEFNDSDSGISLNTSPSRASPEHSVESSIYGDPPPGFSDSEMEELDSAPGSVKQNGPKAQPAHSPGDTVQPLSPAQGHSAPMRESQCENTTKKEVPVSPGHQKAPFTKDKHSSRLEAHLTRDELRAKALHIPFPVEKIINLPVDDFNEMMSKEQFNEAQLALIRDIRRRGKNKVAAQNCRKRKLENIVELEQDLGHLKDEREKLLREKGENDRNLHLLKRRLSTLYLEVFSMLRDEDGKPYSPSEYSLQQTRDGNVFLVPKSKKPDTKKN
Summary of the method: (§1)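 Mixed cortical cultures (~40% astrocytes/60% neurons) from E15 ARE-hPAP reporter mice, hPAP driven by 51 bp rat NQO1 ARE promoter segment; 6 days in vitro, then compound in DMSO (0.1% final) for 48 h. Lysis in TMNC, endogenous phosphatase heat-inactivated in 200 mM DEA at 65 °C; CSPD chemiluminescence, hPAP-negative baseline subtracted; fold over vehicle, n = 5.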

[2] = target: T1, Nuclear factor erythroid 2-related factor 2 (Mus musculus); assay: Activation of Nrf2/ARE in E15 stage mouse primary cortical neurons after 48 hrs by human placental alkaline phosphatase reporter gene assay; assay type: cell-based; settings: Cerebral cortex neuron; summary of the method: as §1
Cerebral cortex neuron [3] = assay: Neuroprotective activity against H2O2-induced toxicity in E15 stage mouse primary cortical neurons at 10 uM incubated for 48 hrs prior to H2O2-treatment measured after 24 hrs by MTS assay; assay type: functional, cell-based
Summary of the method: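 Cortical cultures pretreated 48 h with compound or vehicle, then exposed to increasing H2O2 concentrations for 24 h; viability by soluble MTS assay. n = 4 compound, n = 8 vehicle; one-way ANOVA with Newman-Keuls.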

[4] = target: T1, Nuclear factor erythroid 2-related factor 2 (Mus musculus); assay: Induction of Nrf2/ARE-mediated GCLC gene expression in E15 stage mouse primary cortical neurons at 10 uM after 24 hrs by qPCR analysis; assay type: cell-based; settings: Cerebral cortex neuron
Summary of the method: (§2)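 E15 ARE-hPAP mouse mixed cortical cultures treated 24 h with compound or vehicle; total RNA harvested for quantitative PCR, normalised to GAPDH, fold change vs vehicle; n = 8 treated, n = 4 vehicle.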

[5] = target: T1, Nuclear factor erythroid 2-related factor 2 (Mus musculus); assay: Activation of Nrf2/ARE in E15 stage mouse primary cortical neurons at 50 uM after 48 hrs by human placental alkaline phosphatase reporter gene; assay type: cell-based; settings: Cerebral cortex neuron; summary of the method: as §1
[6] = target: T1, Nuclear factor erythroid 2-related factor 2 (Mus musculus); assay: Induction of Nrf2/ARE-mediated NQO1 gene expression in E15 stage mouse primary cortical neurons at 10 uM after 24 hrs by qPCR analysis; assay type: cell-based; settings: Cerebral cortex neuron; summary of the method: as §2
[7] = Cytotoxicity against E15 stage mouse primary cortical neurons at 50 uM by MTS assay; assay type: cell-based; settings: cerebral cortex neuron
Summary of the method: (§3)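 Mixed cortical cultures from E15 ARE-hPAP mice, 6 days in vitro (5% O2), exposed 48 h to compound in DMSO (0.1% final). Viability read by soluble MTS assay, normalised to vehicle as percent; mean ± SEM, n = 5, one-way ANOVA with Newman-Keuls.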

[8] = target: T1, Nuclear factor erythroid 2-related factor 2 (Mus musculus); assay: Activation of Nrf2/ARE in E15 stage mouse primary cortical neurons at 25 uM after 48 hrs by human placental alkaline phosphatase reporter gene assay relative to control; assay type: cell-based; settings: Cerebral cortex neuron; summary of the method: as §1
[9] = Cytotoxicity against E15 stage mouse primary cortical neurons at 25 uM by MTS assay; assay type: cell-based; settings: cerebral cortex neuron; summary of the method: as §3
Cerebral cortex neuron [10] = assay: Neuroprotective activity against H2O2-induced oxidative stress in E15 stage mouse primary cortical neurons at 10 uM incubated for 48 hrs prior to H2O2-treatment measured after 24 hrs by TUNEL/DAPI staining-based microscopic analysis; assay type: functional, cell-based
Summary of the method: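 Cortical cultures pretreated 48 h with compound or vehicle, then 35 μM H2O2 for 24 h; fragmented DNA detected by TUNEL staining, nuclei counterstained with DAPI, imaged by photomicroscopy.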

[11] = target: T1, Nuclear factor erythroid 2-related factor 2 (Mus musculus); assay: Induction of Nrf2/ARE-mediated GCLM gene expression in E15 stage mouse primary cortical neurons at 20 uM after 24 hrs by qPCR analysis; assay type: cell-based; settings: Cerebral cortex neuron
Summary of the method: (§4)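 Mixed cortical cultures (~40% astrocytes, 60% neurons) from E15 ARE-hPAP reporter mouse pups, grown in Neurobasal/B27 medium at 37 °C under 5% O2, 5% CO2. Treated with compound or vehicle for 24 h. Total RNA used for quantitative PCR, normalised to GAPDH and expressed as fold change relative to vehicle. Mean ± SEM, n = 8 treated, n = 4 vehicle. One-way ANOVA with Newman-Keuls.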

[12] = target: T1, Nuclear factor erythroid 2-related factor 2 (Mus musculus); assay: Induction of Nrf2/ARE-mediated NQO1 gene expression in E15 stage mouse primary cortical neurons at 20 uM after 24 hrs by qPCR analysis; assay type: cell-based; settings: Cerebral cortex neuron; summary of the method: as §4
Cerebral cortex neuron [13] = assay: Neuroprotective activity against H2O2-induced oxidative stress in E15 stage mouse primary cortical neurons at 20 uM incubated for 48 hrs prior to H2O2-treatment measured after 24 hrs by TUNEL/DAPI staining-based microscopic analysis; assay type: functional, cell-based
Summary of the method: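 Mixed cortical cultures (~40% astrocytes, 60% neurons) from E15 ARE-hPAP reporter mouse pups were pretreated with compound or vehicle for 48 h. They were then exposed to 35 μM H2O2 for a further 24 h. Fragmented DNA was stained by TUNEL and nuclei by DAPI, and both were imaged by photomicroscopy.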

[14] = target: T1, Nuclear factor erythroid 2-related factor 2 (Mus musculus); assay: Induction of Nrf2/ARE-mediated GCLC gene expression in E15 stage mouse primary cortical neurons at 20 uM after 24 hrs by qPCR analysis; assay type: cell-based; settings: Cerebral cortex neuron; summary of the method: as §4
Cerebral cortex neuron [15] = assay: Neuroprotective activity against H2O2-induced toxicity in E15 stage mouse primary cortical neurons at 20 uM incubated for 48 hrs prior to H2O2-treatment measured after 24 hrs by MTS assay; assay type: functional, cell-based
Summary of the method: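 Mixed cortical cultures (~40% astrocytes, 60% neurons) from E15 ARE-hPAP reporter mouse pups were pretreated with compound or vehicle for 48 h. They were then challenged with increasing H2O2 concentrations for 24 h. Viability was read by soluble MTS assay. Mean ± SEM, n = 4 compound, n = 8 vehicle. One-way ANOVA with Newman-Keuls.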

Compound	Activity [1]	Activity [2]	Activity [7]	other results
CC(C)(C)c1cc(O)ccc1O	Active			
CC(C)c1cc2c(c(O)c1O)C1=C(CC2)C(C)(C)CCC1=O	Active	Dose-dependent effect		
CC(C)c1cc2c(c(O)c1O)[C@@]13CCCC(C)(C)[C@@H]1[C@H](OC3=O)[C@@H]2O	Active	Dose-dependent effect		
CC(C)c1cc2c(c(O)c1O)[C@@]13CCCC(C)(C)[C@@H]1[C@H](OC3=O)[C@H]2O	Active	Dose-dependent effect		
COc1c(C(C)C)cc2c(c1O)[C@@]1(C(=O)O)CCCC(C)(C)[C@@H]1CC2	inactive			
CC(C)c1cc2c(c(O)c1O)[C@@]1(C=O)CCCC(C)(C)[C@@H]1CC2 [CARNOSALDEHYDE]		Dose-dependent effect	Toxic	Activity (Cerebral cortex neuron [3]): Active; Activity [4]: Active; Activity [5]: inactive; Activity [6]: Active; fold change (FC) [8]: 50; Activity [9]: Toxic; Activity (Cerebral cortex neuron [10]): Active
CC(C)c1cc2c(c(O)c1O)[C@@]1(C(=O)O)CCCC(C)(C)[C@@H]1CC2 [CARNOSIC ACID]	Active	Dose-dependent effect	Toxic	
CC(C)c1cc2c(c(O)c1O)[C@@]13CCCC(C)(C)[C@@H]1C[C@@H]2OC3=O [CARNOSOL]		Dose-dependent effect	Toxic	Activity [11]: Active; Activity [5]: inactive; Activity [12]: Active; Activity (Cerebral cortex neuron [13]): Active; Activity [14]: Active; fold change (FC) [8]: 50; Activity (Cerebral cortex neuron [15]): Active
